Marks after values point to notes of the source that are not given here.
Assays:
HIV-1 subtype B [1] = experiment: Change in plasma HIV-1 RNA, GSK3532795 monotherapy for 10 days; assay type: in vivo, human
Outline: (§1)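 HIV-1-infected adults aged 18–55 with plasma HIV-1 RNA ≥5000 copies/mL and CD4+ count ≥200 cells/µL, PI- and MI-naive, were randomized 4:1 to test compound or placebo, double-blind. Dosing was once daily by oral suspension after a ≥10-hour fast for 10 days: part A subtype B, 5–120 mg; part C subtype C, 40 or 120 mg. Plasma HIV-1 RNA was measured by real-time PCR at screening and on days 1–14, 17, 19 and 24–26.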

HIV-1 subtype C = experiment: as above; assay type: in vivo, human; settings: for Median of the maximum change from baseline in HIV-1 RNA / Median decline (baseline to day 11) in HIV-1 RNA: Part C
Outline: as §1

[2] = Plasma pharmacokinetics of GSK3532795, part A; assay type: in vivo; settings: human, oral
Outline: (§2)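 The test compound was given as monotherapy by oral suspension after a ≥10-hour fast, once daily for 10 days (part A subtype B, 5–120 mg; part C subtype C, 40 or 120 mg). Serial blood samples were taken on days 1 and 10, with troughs on days 2, 4, 6 and 8. Plasma levels were measured by validated LC/MS and analysed noncompartmentally. Dose proportionality was assessed with a power model on log exposure versus log dose.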

[3] = Plasma pharmacokinetics of GSK3532795, part B; assay type: in vivo, human; settings: for AUC increase compared with the same dose given as monotherapy: fed vs fasted monotherapy; for AUC / concentration at 24 h / Cmax / Tmax: human, plasma, oral; for AUC: AUCtau (%CV); for concentration at 24 h: C24 (%CV); for Cmax: Cmax (%CV); for Tmax: median (min–max)
Outline: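 Male subtype B-infected subjects took the test compound (40 or 80 mg) once daily with atazanavir 400 mg, or with atazanavir/ritonavir 300 mg/100 mg. Dosing was open-label, as an oral suspension with breakfast, for 28 days. Serial samples were taken on days 1 and 10, with troughs on days 2, 4, 6 and 8. Plasma levels were measured by validated LC/MS and analysed noncompartmentally.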

[4] = Plasma pharmacokinetics of GSK3532795, part C; assay type: in vivo, human; settings: for AUC / Cmax / Tmax: human, plasma, oral
Outline: as §2

Safety assessments = assay type: in vivo, human; settings: for Any AE / Deaths / Discontinuations due to AE(s) / Grade 3–4 related AEs / Laboratory abnormalities (grade 3–4) / Serious AEs: Parts A/C
Outline: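 Over the 10-day once-daily oral monotherapy (test compound or placebo, double-blind, fasted) and follow-up, staff recorded vital signs, physical examination, laboratory measurements, ECG and adverse events. Adverse events were coded with MedDRA version 17.1. Investigators graded their severity and their relationship to study drug.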

HIV-1 subtype B [5] = experiment: Exposure–response relationship; assay type: in vivo, human; settings: Part A
Outline: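 Part A subjects received the test compound orally, fasted, once daily for 10 days. Plasma concentration at 24 hours on day 10 was measured by validated LC/MS. It was related to the maximum change from baseline in log10 HIV-1 RNA with a 3-parameter […] Emax model, Y = E0 + Emax*C/(EC50 + C).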

[6] = Solubility in aqueous media; assay type: physicochemical
[7] = healthy subjects; ref Bristol-Myers Squibb, data on file; cited from earlier work
[8] = cited from earlier work
HIV-1 = settings: cited from earlier work
HIV-1 Gag = settings: in vitro, compared with BVM; cited from earlier work
[9] = Part B, fed, 40 mg + ATV 300 mg + RTV 100 mg QD
[10] = Part B, fed, 40 mg + ATV 400 mg QD
[11] = Part B, fed, 80 mg + ATV 400 mg QD

C=C(C)[C@@H]1CC[C@]2(NCCN3CCS(=O)(=O)CC3)CC[C@]3(C)[C@H](CC[C@@H]4[C@@]5(C)CC=C(c6ccc(C(=O)O)cc6)C(C)(C)[C@@H]5CC[C@]43C)[C@@H]12 [GSK3532795]
Decline in HIV-1 RNA (HIV-1 subtype B [1]; Part A, 20–120 mg QD dose groups): > 1 log10 | Plateau of decline in HIV-1 RNA (HIV-1 subtype B [1]; Part A, 40–120 mg QD dose groups): approximately 1.64 log10 copies/mL | Median decline (baseline to day 11) in HIV-1 RNA (HIV-1 subtype B [1]; Part A, 40–120 mg QD, consistently from approximately day 7): > 1 log10 copies/mL | Range of median of the maximum decline in HIV-1 RNA (HIV-1 subtype B [1]; Part A, 40–120 mg QD, in the presence of baseline Gag polymorphisms (n = 15)): −1.43 to −1.98 log10 copies/mL | Median of the maximum change in HIV-1 RNA from baseline to study discharge on day 24 (HIV-1 subtype B [1]; Part A, across all GSK3532795 groups (5–120 mg QD)): −0.50 to −1.70 log10 copies/mL | Median maximum decline in HIV-1 RNA (HIV-1 subtype B [1]; following 10 days of monotherapy in subtype B–infected subjects): 1.70 log10 copies/mL | Decline in HIV-1 RNA (HIV-1 subtype C; 10 days of 40 mg or 120 mg QD monotherapy, subtype C–infected subjects with ≥1 of 3 Gag polymorphisms at baseline): > 1 log10 | Median of the maximum change from baseline in HIV-1 RNA (HIV-1 subtype C; 40 mg QD): −1.35 log10 copies/mL | Median decline (baseline to day 11) in HIV-1 RNA (HIV-1 subtype C; 40 mg QD, observed after day 8): > 1 log10 copies/mL | Median of the maximum change from baseline in HIV-1 RNA (HIV-1 subtype C; 120 mg QD): −1.26 log10 copies/mL | Median decline (baseline to day 11) in HIV-1 RNA (HIV-1 subtype C; 120 mg QD, observed after day 10): > 1 log10 copies/mL | Tmax [2]: 3 h | half-life [2]: 1800 to 2100 min | AUC ([2]; 5 mg): 2720 ng·h/mL | Cmax ([2]; 5 mg): 171 ng/mL | Tmax ([2]; 5 mg): 3 h | concentration at 24 h ([2]; 5 mg): 81.6 ng/mL | half-life ([2]; 5 mg): 1960 min | AUC ([2]; 10 mg): 5170 ng·h/mL | Cmax ([2]; 10 mg): 337 ng/mL | Tmax ([2]; 10 mg): 3 h | concentration at 24 h ([2]; 10 mg): 139 ng/mL | half-life ([2]; 10 mg): 1990 min | AUC ([2]; 20 mg): 11800 ng·h/mL | Cmax ([2]; 20 mg): 705 ng/mL | Tmax ([2]; 20 mg): 4 h | concentration at 24 h ([2]; 20 mg): 326 ng/mL | half-life ([2]; 20 mg): 1780 min | AUC ([2]; 40 mg): 23000 ng·h/mL | Cmax ([2]; 40 mg): 1480 ng/mL | Tmax ([2]; 40 mg): 3 h | concentration at 24 h ([2]; 40 mg): 713 ng/mL | half-life ([2]; 40 mg): 2030 min | AUC ([2]; 80 mg): 39300 ng·h/mL | Cmax ([2]; 80 mg): 2470 ng/mL | Tmax ([2]; 80 mg): 3 h | concentration at 24 h ([2]; 80 mg): 1150 ng/mL | half-life ([2]; 80 mg): 1800 min | AUC ([2]; 120 mg): 44200 ng·h/mL | Cmax ([2]; 120 mg): 2810 ng/mL | Tmax ([2]; 120 mg): 2.5 h | concentration at 24 h ([2]; 120 mg): 1290 ng/mL | half-life ([2]; 120 mg): 2090 min | Increase in exposures compared with the same dose given as monotherapy fasted ([3]; GSK3532795 + ATV alone in the fed state): up to 50% | AUC increase compared with the same dose given as monotherapy ([3]; Part B, 40 mg + ATV alone): approximately 40% | AUC increase compared with the same dose given as monotherapy ([3]; Part B, 80 mg + ATV alone): ~50% | Exposures higher with ATV/RTV relative to administration with ATV alone ([3]; Part B, GSK3532795 40 mg): ~ 10% | Increase in exposures between 40 mg and 80 mg ([3]; Part B, coadministered with ATV alone, fed): ~ 2 fold | Tmax delay ([3]; Part B, with ATV ± RTV in the fed state): 1 to 2 h | AUC [3, 9]: 34200 ng·h/mL | AUC [3, 10]: 31400 ng·h/mL | AUC [3, 11]: 59900 ng·h/mL | concentration at 24 h [3, 9]: 1160 ng/mL | concentration at 24 h [3, 10]: 1100 ng/mL | concentration at 24 h [3, 11]: 2010 ng/mL | Cmax [3, 9]: 1850 ng/mL | Cmax [3, 10]: 1670 ng/mL | Cmax [3, 11]: 3160 ng/mL | Tmax [3, 9]: 5 h | Tmax [3, 10]: 4.5 h | Tmax [3, 11]: 4.5 h | Increase in Cmax and AUCtau between 40 mg and 120 mg ([4]; Part C, monotherapy, less than dose-proportional): ~ 2 fold | AUC ([4]; 40 mg): 25600 ng·h/mL | Cmax ([4]; 40 mg): 1560 ng/mL | Tmax ([4]; 40 mg): 3 h | AUC ([4]; 120 mg): 54000 ng·h/mL | Cmax ([4]; 120 mg): 3380 ng/mL | Tmax ([4]; 120 mg): 3 h | Any AE (Safety assessments; 5 mg QD (n=8)): 5 (62.5) n (%) | Deaths (Safety assessments; 5 mg QD (n=8)): 0 n (%) | Discontinuations due to AE(s) (Safety assessments; 5 mg QD (n=8)): 0 n (%) | Grade 3–4 related AEs (Safety assessments; 5 mg QD (n=8)): 0 n (%) | Laboratory abnormalities (grade 3–4) (Safety assessments; 5 mg QD (n=8)): 0 n (%) | Serious AEs (Safety assessments; 5 mg QD (n=8)): 0 n (%) | Any AE (Safety assessments; 10 mg QD (n=8)): 4 (50.0) n (%) | Deaths (Safety assessments; 10 mg QD (n=8)): 0 n (%) | Discontinuations due to AE(s) (Safety assessments; 10 mg QD (n=8)): 0 n (%) | Grade 3–4 related AEs (Safety assessments; 10 mg QD (n=8)): 0 n (%) | Laboratory abnormalities (grade 3–4) (Safety assessments; 10 mg QD (n=8)): 0 n (%) | Serious AEs (Safety assessments; 10 mg QD (n=8)): 0 n (%) | Any AE (Safety assessments; 20 mg QD (n=8)): 4 (50.0) n (%) | Deaths (Safety assessments; 20 mg QD (n=8)): 0 n (%) | Discontinuations due to AE(s) (Safety assessments; 20 mg QD (n=8)): 0 n (%) | Grade 3–4 related AEs (Safety assessments; 20 mg QD (n=8)): 0 n (%) | Laboratory abnormalities (grade 3–4) (Safety assessments; 20 mg QD (n=8)): 0 n (%) | Serious AEs (Safety assessments; 20 mg QD (n=8)): 0 n (%) | Any AE (Safety assessments; 40 mg QD (n=16)): 8 (50.0) n (%) | Deaths (Safety assessments; 40 mg QD (n=16)): 0 n (%) | Discontinuations due to AE(s) (Safety assessments; 40 mg QD (n=16)): 0 n (%) | Grade 3–4 related AEs (Safety assessments; 40 mg QD (n=16)): 0 n (%) | Laboratory abnormalities (grade 3–4) (Safety assessments; 40 mg QD (n=16)): 0 n (%) | Serious AEs (Safety assessments; 40 mg QD (n=16)): 0 n (%) | Any AE (Safety assessments; 80 mg QD (n=8)): 7 (87.5) n (%) | Deaths (Safety assessments; 80 mg QD (n=8)): 0 n (%) | Discontinuations due to AE(s) (Safety assessments; 80 mg QD (n=8)): 0 n (%) | Grade 3–4 related AEs (Safety assessments; 80 mg QD (n=8)): 0 n (%) | Laboratory abnormalities (grade 3–4) (Safety assessments; 80 mg QD (n=8)): 0 n (%) | Serious AEs (Safety assessments; 80 mg QD (n=8)): 0 n (%) | Any AE (Safety assessments; 120 mg QD (n=15)): 10 (66.6) n (%) | Deaths (Safety assessments; 120 mg QD (n=15)): 0 n (%) | Discontinuations due to AE(s) (Safety assessments; 120 mg QD (n=15)): 0 n (%) | Grade 3–4 related AEs (Safety assessments; 120 mg QD (n=15)): 0 n (%) | Serious AEs (Safety assessments; 120 mg QD (n=15)): 0 n (%) | Laboratory abnormalities (grade 3–4) (Safety assessments; 120 mg QD (n=15), grade 3 transient neutropenia reported as related to GSK3532795): 1 (6.7)^c n (%) | Cases of hyperbilirubinemia (Safety assessments; during GSK3532795 monotherapy): no cases | Predicted maximum decline in HIV-1 RNA from baseline (HIV-1 subtype B [5]; Emax model): approximately 1.7 log10 copies/mL | C24 at which apparent response plateau was achieved (HIV-1 subtype B [5]; steady-state C24 vs maximum change in HIV-1 RNA): ≥ 500 ng/mL | solubility [6]: < 1 µg/mL | Half-life (T1/2) [7]: approximately 35 hours | Human serum binding [8]: 86% | EC50 shift in the presence of serum (HIV-1): 5.4 fold | Effect when combined with other antiretrovirals, including integrase inhibitors (HIV-1; in vitro studies): additive | Binding to HIV-1 Gag (HIV-1 Gag): binds reversibly to HIV-1 Gag with greater affinity than BVM

C=C(C)[C@@H]1CC[C@]2(C(=O)O)CC[C@]3(C)[C@H](CC[C@@H]4[C@@]5(C)CC[C@H](OC(=O)CC(C)(C)C(=O)O)C(C)(C)[C@@H]5CC[C@]43C)[C@@H]12 [BVM, 3-o-(3’,3’-dimethylsuccinyl)betulinic acid, reference compound]
Protein binding [8]: > 99%

From PMC5848258 (Clinical Infectious Diseases: An Official Publication of …, 2017)
